The values that follow come from ChEMBL document CHEMBL1123579, “Synthesis and evaluation of mono-, di-, and trifluoroethenyl-GABA derivatives as GABA-T inhibitors” (J Med Chem, 1987).

Data set [1] can be described thus: Dissociation constant pKa was reported. It is filed as physicochemical.
For data set [2], the system named is Mus musculus. Briefly: Brain GABA level was measured in mice 6 hour after intraperitoneal administration at a dose of 1.9 mM/ kg. It is filed as functional. Summed up:
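Male Swiss Albino mice (20–25 g), housed five per cage with free food and water on a 12-h light cycle, received drug ip as aqueous solution and were decapitated 6 h later. Half-brain homogenized in 10 mL 0.2 N HClO4, and supernatant GABA measured on an automatic amino acid analyzer. Mean ± SEM of five animals; control n = 15 pooled across days; Student's t test.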

Data set [3] concerns Mus musculus. Briefly: In vivo brain GABA-T activity was measured in mice 6 hour after intraperitoneal administration at a dose of 1.9 mM / kg. In kind it is functional. Summed up: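 Male Swiss Albino mice (20–25 g) received drug ip as aqueous solution and were decapitated 6 h later. Half-brain was frozen, then homogenized in 9 volumes of 10 mM KH2PO4 pH 6.8 with 0.1 mM pyridoxal phosphate, 1 mM EDTA, 0.1 mM glutathione, 0.13% Triton X-100 and 20% glycerol for GABA-T activity. Mean ± SEM, n = 5; control n = 15; Student's t test.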

Data set [4] concerns Mus musculus. Description: Brain GABA level was measured in mice 6 hour after intraperitoneal administration at a dose of 3.8 mM/ kg. In kind it is functional. Summed up:
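Male Swiss Albino mice (20–25 g), housed five per cage under a 12-h light-dark cycle, were given drug ip as an aqueous solution. They were decapitated 6 h later and brains split sagittally and frozen. Half-brain was homogenized in 10 mL 0.2 N HClO4, and supernatant GABA was measured by automatic amino acid analyzer. Values are mean ± SEM of five animals (controls: 15, different days); Student's t test.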

Data set [5] deals with Mus musculus. Description: In vivo brain GABA-T activity was measured in mice 6 hour after intraperitoneal administration at a dose of 3.8 mM / kg. In kind it is functional. Summed up:
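Male Swiss Albino mice (20–25 g) got an ip aqueous dose and were decapitated 6 h later. Brains were split sagittally and frozen. Half-brain was homogenized in 9 volumes of 10 mM KH2PO4 pH 6.8 with 0.1 mM pyridoxal phosphate, 1 mM EDTA, 0.1 mM glutathione, 0.13% Triton X-100 and 20% glycerol for GABA-T activity. Values are mean ± SEM, n = 5 (controls 15); Student's t test.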

Structures are written as SMILES.

The term pKa denotes the negative logarithm of the acid dissociation constant. The low end stands for a group that gives up its proton readily, the high end for a group that holds its proton tightly. In data set [1], `C#CC(N)CCC(=O)O` (stereo unspecified) gave a pKa of 8.2.
In data set [1], `NC(C=C(F)F)CCC(=O)O` (stereo unspecified) came in with a pKa of 9.32. In addition, the Activity was determined as 2.8 µM/g in the data set with Mus musculus [2] and 42.4 mM/h in the data set on Mus musculus [3].
On the same counts, the results for `C=C(F)C(N)CCC(=O)O` (stereo unspecified) are 8.32, 3.6 µM/g and 59.7 mM/h.
In data set [1], `NC(/C=C\F)CCC(=O)O` (stereo unspecified) came in with a pKa of 9.35. Also, the Activity with Mus musculus [2] stood at 9.8 µM/g; in the data set with Mus musculus [3], 38.3 mM/h.
The molecule `NC(CCC(=O)O)C(F)=C(F)F` (stereo unspecified) showed a pKa in data set [1] of 7.87. For the same molecule, the Activity is 2.7 µM/g with Mus musculus [4] and 69.4 mM/h in the data set on Mus musculus [5].
With `C=CC(N)CCC(=O)O` (stereo unspecified) [VIGABATRIN], in data set [1], the pKa was 9.5. The results for the Activity in the data set on Mus musculus [2] and in the data set on Mus musculus [3] were 9.1 µM/g and 29.3 mM/h, respectively.
